Assay results reported in ChEMBL document CHEMBL5653631, “A Potent and Selective ULK1 Inhibitor Suppresses Autophagy and Sensitizes Cancer Cells to Nutrient Stress” (iScience, 2018).
Each block holds one compound with its values, some of them ahead of it.

Assays:
[1] = target: Serine/threonine-protein kinase Nek7 (Homo sapiens) (UniProt Q8TDX7); assay: Inhibition of human recombinant NEK7 at 500 nM in presence of ATP by radiometric assay relative to control
[2] = target: Eukaryotic translation initiation factor 2-alpha kinase 1 (Homo sapiens) (UniProt Q9BQI3); assay: Inhibition of human recombinant HRI at 500 nM related to control ULK1
Eukaryotic translation initiation factor 2-alpha kinase 1 (Homo sapiens), sequence (Q9BQI3 whole entry): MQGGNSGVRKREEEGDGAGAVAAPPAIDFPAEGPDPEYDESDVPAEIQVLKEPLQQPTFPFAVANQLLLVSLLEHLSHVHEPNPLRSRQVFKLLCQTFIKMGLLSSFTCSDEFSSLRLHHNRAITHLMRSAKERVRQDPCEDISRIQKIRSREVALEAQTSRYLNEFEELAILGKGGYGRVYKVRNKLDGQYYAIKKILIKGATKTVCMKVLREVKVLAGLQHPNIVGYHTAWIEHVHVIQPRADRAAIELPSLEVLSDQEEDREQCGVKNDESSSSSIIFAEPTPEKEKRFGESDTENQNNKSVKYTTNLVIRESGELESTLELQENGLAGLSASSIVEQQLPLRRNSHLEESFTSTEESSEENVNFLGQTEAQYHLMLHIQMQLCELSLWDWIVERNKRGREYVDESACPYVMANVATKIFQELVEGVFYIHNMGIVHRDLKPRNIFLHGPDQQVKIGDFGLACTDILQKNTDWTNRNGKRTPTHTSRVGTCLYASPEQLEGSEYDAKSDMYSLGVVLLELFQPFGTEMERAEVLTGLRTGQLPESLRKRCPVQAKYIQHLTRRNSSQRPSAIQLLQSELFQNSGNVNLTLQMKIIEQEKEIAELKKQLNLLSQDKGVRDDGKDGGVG

[3] = target: T1, Aurora kinase A (Homo sapiens) (UniProt O14965); assay: Inhibition of human recombinant AurA at 15 nM related to control ULK1
T1 sequence (whole entry): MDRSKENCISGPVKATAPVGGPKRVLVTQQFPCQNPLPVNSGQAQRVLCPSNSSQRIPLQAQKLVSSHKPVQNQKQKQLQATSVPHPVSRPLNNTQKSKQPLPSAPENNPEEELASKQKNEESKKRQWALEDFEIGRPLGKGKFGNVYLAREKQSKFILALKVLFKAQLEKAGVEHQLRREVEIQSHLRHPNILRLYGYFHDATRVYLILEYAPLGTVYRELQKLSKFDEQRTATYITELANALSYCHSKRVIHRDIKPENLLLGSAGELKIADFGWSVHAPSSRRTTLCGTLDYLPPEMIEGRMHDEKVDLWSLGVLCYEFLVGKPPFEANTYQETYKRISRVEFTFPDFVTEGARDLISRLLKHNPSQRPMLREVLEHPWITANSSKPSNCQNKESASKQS
Procedure, shortened: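 Panel of 327 recombinant human kinases, each assayed in vitro by radiometric activity assay in duplicate at a single inhibitor concentration per compound, chosen with reference to its ULK1 inhibition. Activity remaining was expressed as percent of vehicle control, and percent inhibition was calculated as 100 minus percent activity remaining.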

[4] = target: T2, Serine/threonine-protein kinase Chk1 (Homo sapiens) (UniProt O14757); assay: Inhibition of human recombinant CHK1 at 15 nM in presence of ATP by radiometric assay relative to control
T2 sequence (whole entry): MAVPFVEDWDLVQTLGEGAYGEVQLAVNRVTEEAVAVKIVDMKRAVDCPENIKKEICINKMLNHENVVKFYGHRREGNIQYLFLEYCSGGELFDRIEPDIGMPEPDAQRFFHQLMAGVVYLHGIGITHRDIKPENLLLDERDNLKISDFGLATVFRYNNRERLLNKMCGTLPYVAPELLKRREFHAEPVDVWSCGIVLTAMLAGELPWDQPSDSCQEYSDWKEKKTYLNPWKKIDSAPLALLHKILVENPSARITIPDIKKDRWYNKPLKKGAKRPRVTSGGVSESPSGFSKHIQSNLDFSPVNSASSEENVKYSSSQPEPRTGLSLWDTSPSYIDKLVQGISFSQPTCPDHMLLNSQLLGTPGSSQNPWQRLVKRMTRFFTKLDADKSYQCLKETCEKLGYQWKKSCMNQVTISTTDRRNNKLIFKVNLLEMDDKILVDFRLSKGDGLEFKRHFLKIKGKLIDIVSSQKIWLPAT

[5] = target: T3, Dual specificity tyrosine-phosphorylation-regulated kinase 2 (Homo sapiens) (UniProt Q92630); assay: Inhibition of human recombinant DYRK2 at 15 nM related to control ULK1
T3 sequence (whole entry): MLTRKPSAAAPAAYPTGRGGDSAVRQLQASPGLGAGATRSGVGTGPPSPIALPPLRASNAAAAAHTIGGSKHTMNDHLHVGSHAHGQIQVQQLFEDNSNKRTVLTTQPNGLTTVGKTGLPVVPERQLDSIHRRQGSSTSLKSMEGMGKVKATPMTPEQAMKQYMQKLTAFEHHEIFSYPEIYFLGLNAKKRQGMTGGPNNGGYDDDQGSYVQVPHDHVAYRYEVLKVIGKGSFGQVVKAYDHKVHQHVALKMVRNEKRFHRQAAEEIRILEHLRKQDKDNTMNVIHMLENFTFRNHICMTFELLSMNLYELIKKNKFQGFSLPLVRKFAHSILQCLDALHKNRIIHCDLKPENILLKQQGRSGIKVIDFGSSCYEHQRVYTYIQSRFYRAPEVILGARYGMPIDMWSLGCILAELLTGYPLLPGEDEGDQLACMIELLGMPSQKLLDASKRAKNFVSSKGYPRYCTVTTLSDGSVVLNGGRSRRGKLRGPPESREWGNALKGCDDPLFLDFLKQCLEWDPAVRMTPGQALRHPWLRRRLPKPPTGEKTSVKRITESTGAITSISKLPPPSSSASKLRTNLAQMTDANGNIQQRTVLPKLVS

[6] = target: T4, Muscle, skeletal receptor tyrosine-protein kinase (Homo sapiens) (UniProt O15146); assay: Inhibition of human recombinant MUSK at 40 nM related to control ULK1
T4 sequence (whole entry): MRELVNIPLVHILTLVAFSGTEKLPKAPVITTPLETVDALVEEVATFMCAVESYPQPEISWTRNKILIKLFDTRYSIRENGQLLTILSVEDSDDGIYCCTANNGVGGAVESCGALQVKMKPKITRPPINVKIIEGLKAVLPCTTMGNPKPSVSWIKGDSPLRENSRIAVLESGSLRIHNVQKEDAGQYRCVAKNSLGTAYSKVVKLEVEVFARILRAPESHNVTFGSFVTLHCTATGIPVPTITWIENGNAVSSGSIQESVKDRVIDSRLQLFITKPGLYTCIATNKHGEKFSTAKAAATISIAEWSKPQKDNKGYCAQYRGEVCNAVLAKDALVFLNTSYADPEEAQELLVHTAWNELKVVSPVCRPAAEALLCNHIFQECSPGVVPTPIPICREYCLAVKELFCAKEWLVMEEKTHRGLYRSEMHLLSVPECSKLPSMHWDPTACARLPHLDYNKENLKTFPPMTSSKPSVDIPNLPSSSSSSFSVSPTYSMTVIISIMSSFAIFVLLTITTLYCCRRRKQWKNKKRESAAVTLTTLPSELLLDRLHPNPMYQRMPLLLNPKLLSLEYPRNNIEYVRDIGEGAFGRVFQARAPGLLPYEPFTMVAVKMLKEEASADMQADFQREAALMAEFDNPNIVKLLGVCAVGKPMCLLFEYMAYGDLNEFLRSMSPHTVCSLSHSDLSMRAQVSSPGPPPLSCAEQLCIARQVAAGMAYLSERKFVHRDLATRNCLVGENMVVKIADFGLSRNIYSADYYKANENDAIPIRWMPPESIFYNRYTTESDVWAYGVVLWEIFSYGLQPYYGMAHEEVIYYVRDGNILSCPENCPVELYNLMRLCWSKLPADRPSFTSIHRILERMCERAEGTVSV

Serine/threonine-protein kinase Nek7 (Homo sapiens), sequence (Q8TDX7 whole entry, looked up): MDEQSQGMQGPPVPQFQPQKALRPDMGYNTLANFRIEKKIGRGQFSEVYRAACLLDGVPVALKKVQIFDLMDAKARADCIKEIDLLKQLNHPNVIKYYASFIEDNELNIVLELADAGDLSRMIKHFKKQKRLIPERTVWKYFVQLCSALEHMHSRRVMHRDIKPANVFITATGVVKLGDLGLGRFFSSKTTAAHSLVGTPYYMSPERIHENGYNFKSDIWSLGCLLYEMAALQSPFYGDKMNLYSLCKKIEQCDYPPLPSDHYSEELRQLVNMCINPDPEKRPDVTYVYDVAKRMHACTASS

inhibition [1]: 0% | fold change (FC) [2]: 0
SMILES: CNC(=O)c1ccccc1Oc1nc(Nc2cc(OC)c(OC)c(OC)c2)ncc1Br

fold change (FC) [3]: 0.15 | inhibition [4]: 0% | fold change (FC) [5]: 0.09
SMILES: CC(C)[C@H](NC(=O)c1cc(-c2cnn3cc(-c4ccc(OCCN5CCCCC5)cc4)cnc23)cs1)C(F)(F)F

fold change (FC) [6]: 0.18
SMILES: O=C(N[C@@H](C1CC1)C(F)(F)F)c1cc(-c2cnn3cc(-c4ccc(F)cc4)cnc23)cs1
